# Hit rate of the full screen: of about 5,600 compounds, about 1,200 (21%) were called active. Roughly 3% stayed inconclusive and do not appear here.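 How the source made its calls: active means mean inhibition above about 95%, with at least 55% of replicates also reaching it (limit read from the data); inconclusive means meets just one of the two conditions; inactive means meets neither condition.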 Only a sample is shown.
# Assay: Trypanosoma cruzi growth blockers in host fibroblasts – NIH3T3 host cells, beta-gal parasites, cherry-pick, set 2, confirmation (AID 651740);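 further: plate controls were neutral control median for no effect and positive control median for full effect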
# Settings: T. cruzi beta-gal in NIH3T3, GalScreen luminescence, 90 h; at 2.09 µM; stronger effect = higher value
# Method in brief: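 Material: T. cruzi Tulahuen C4 (beta-gal) in NIH/3T3 cells | Schedule: Host attachment 3 h, co-culture ≥90 h, lysis 60 min | Signal: GalScreen lysis and luminescent beta-gal signal | Also added: 5000 beta-gal T. cruzi trypomastigotes per well | Compound: Single point, 100 nL compound in DMSO pinned per well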
row,SMILES,inhibition
1,COc1ccc(NC(=O)N(C)C[C@@H]2Oc3c(NC(=O)NC4CCCCC4)cccc3C(=O)N([C@@H](C)CO)C[C@@H]2C)cc1,23.4% (inactive)
2,N#C[C@@H]1[C@@H](c2ccc(C#Cc3cccc(F)c3)cc2)[C@@H](CO)N1C(=O)C1CCC1,62.2% (inactive)
3,CN(C)C(=O)c1ccc(-c2ccc([C@H]3[C@@H](CO)N4CCCCN(CC5CC5)C[C@H]34)cc2)cc1,60.8% (inactive)
4,C[C@@H]1CN([C@@H](C)CO)S(=O)(=O)c2ccc(/C=C/c3ccccc3)cc2O[C@H]1CN(C)Cc1ccccc1,106% (active)
5,O=C(CN1CCOCC1)N1CCCCN2[C@@H](CO)[C@H](c3ccc(/C=C/c4ccccc4)cc3)[C@@H]2C1,25.9% (inactive)
6,C[C@@H]1CN([C@H](C)CO)C(=O)Cc2cc(NC(=O)c3ccncc3)ccc2O[C@H]1CN(C)Cc1ccc(-c2ccccc2)cc1,48.9% (inactive)
7,O=S(=O)(Cc1ccccc1)N1CCCCN2[C@@H](CO)[C@H](c3ccc(-c4cccnc4)cc3)[C@@H]2C1,62.1% (inactive)
8,O=C(c1cnccn1)N1CC[C@@H]2[C@H](CO)Nc3ccc(-c4cccc(F)c4)cc3[C@@H]21,87.3% (inactive)
9,C[C@@H]1CN([C@@H](C)CO)S(=O)(=O)c2ccc(C#Cc3ccc(F)cc3)cc2O[C@H]1CN(C)S(C)(=O)=O,27.8% (inactive)
10,O=C(Nc1ccc2c(c1)[C@@H]1C[C@H](CC(=O)N3CCOCC3)O[C@@H](CO)[C@@H]1O2)c1ccc2c(c1)OCO2,6.38% (inactive)
11,C[C@H](CO)N1C[C@H](C)[C@H](CN(C)Cc2ccc(C(F)(F)F)cc2)Oc2ccc(NS(=O)(=O)c3ccc(Cl)cc3)cc2C1=O,74% (inactive)
12,COc1ccc(NC(=O)Nc2ccc3c(c2)C(=O)N([C@H](C)CO)C[C@@H](C)[C@H](CN(C)Cc2ccc(Cl)c(Cl)c2)OCCCC[C@@H](C)O3)cc1,114% (active)
13,O=C(c1ccc(F)cc1)N1CCCCN2[C@H](C1)[C@@H](c1ccc(C#CC3(O)CCCC3)cc1)[C@@H]2CO,2.53% (inactive)
14,Cc1ccccc1-c1ccc([C@@H]2[C@H](CO)N3CCCCN(S(=O)(=O)c4ccc(F)cc4)C[C@@H]23)cc1,62.4% (inactive)
15,CCCC#Cc1ccc([C@@H]2[C@@H](C#N)N(C(=O)C3CCCC3)[C@@H]2CO)cc1,73.2% (inactive)
16,C[C@H](CO)N1C[C@H](C)[C@@H](CN(C)Cc2ccc(C(F)(F)F)cc2)OCCCC[C@H](C)Oc2ccc(NC(=O)C3CCCCC3)cc2C1=O,106% (active)
17,C[C@@H]1CCCCO[C@@H](CN(C)Cc2ccccc2)[C@H](C)CN([C@H](C)CO)C(=O)c2cc(NC(=O)Nc3cccc4ccccc34)ccc2O1,110% (active)
18,O=C(CN1CCOCC1)N1CCCCN2[C@@H](CO)[C@H](c3ccc(-c4ccccc4)cc3)[C@@H]2C1,36.1% (inactive)

row,SMILES,inhibition
1,O=C(C1CCC1)N1CCCCN2[C@H](CO)[C@H](c3ccc(-c4ccncc4)cc3)[C@@H]2C1,24.4% (inactive)
2,C[C@@H]1CN([C@H](C)CO)S(=O)(=O)c2ccc(C#CCC3CCCC3)cc2O[C@H]1CN(C)C(=O)CC1CC1,106% (active)
3,N#C[C@H]1[C@@H](c2ccc(C3=CCCCC3)cc2)[C@@H](CO)N1C(=O)NC1CCCCC1,59.4% (inactive)
4,CCCC#Cc1ccc2c(c1)O[C@@H](CN(C)C(=O)c1ccccc1F)[C@H](C)CN([C@H](C)CO)S2(=O)=O,19.4% (inactive)
5,C[C@@H]1CCCCO[C@H](CN(C)C(=O)CCC(F)(F)F)[C@H](C)CN([C@H](C)CO)C(=O)c2cc(NS(C)(=O)=O)ccc2O1,7.29% (inactive)
6,C[C@@H]1CCCCO[C@H](CN(C)Cc2ccc(C(F)(F)F)cc2)[C@H](C)CN([C@H](C)CO)C(=O)c2cc(NC(=O)Nc3ccc(F)cc3)ccc2O1,117% (active)
7,COCC(=O)N1CC[C@@H]2[C@@H](CO)Nc3ccc(-c4cccc(C#N)c4)cc3[C@@H]21,30.7% (inactive)
8,O=S(=O)(c1ccccc1)N1CC[C@@H]2[C@H]1c1cc(C#Cc3cccc(F)c3)ccc1N[C@@H]2CO,92.6% (inactive)
9,COc1cccc(S(=O)(=O)N2CCCCN3[C@H](CO)[C@H](c4ccc(-c5ccncc5)cc4)[C@H]3C2)c1,100% (active)
10,N#Cc1cccc(-c2ccc([C@H]3[C@H](CO)N4CCCCN(C(=O)Nc5cccc(F)c5)C[C@@H]34)cc2)c1,87.9% (inactive)
11,CCCNC(=O)N1[C@@H]2c3cccc(=O)n3C[C@H]1[C@H](CO)[C@H]2C(=O)NCC(F)(F)F,23.3% (inactive)
12,C[C@@H]1CN([C@H](C)CO)C(=O)c2cc(C#CC3CCCCC3)cnc2O[C@@H]1CN(C)C(=O)NC1CCCC1,66.9% (inactive)
13,C[C@@H]1CN([C@@H](C)CO)C(=O)c2cc(C#CC3CCCCC3)cnc2O[C@H]1CN(C)S(=O)(=O)c1ccccc1,85.8% (inactive)
14,COc1ccc(S(=O)(=O)N2CCCCN3[C@H](CO)[C@@H](c4ccc(C#CC(C)C)cc4)[C@H]3C2)cc1,79.7% (inactive)
15,C[C@@H]1CN([C@H](C)CO)C(=O)c2cc(NS(C)(=O)=O)ccc2O[C@@H](C)CCCCO[C@H]1CN(C)S(=O)(=O)c1cn(C)cn1,-5.24% (inactive)
16,CN(C)C(=O)c1ccc(-c2ccc([C@@H]3[C@H](CO)N4CCCCN(S(C)(=O)=O)C[C@@H]34)cc2)cc1,17.3% (inactive)
17,C[C@H]1CN([C@@H](C)CO)S(=O)(=O)c2ccc(C3=CCCC3)cc2O[C@@H]1CN(C)Cc1ccccc1,68% (inactive)

# — PubChem BioAssay AID651740 (Broad Institute, 2012)
